From ChEMBL document CHEMBL3351523 (Bioorg Med Chem, 2014)

Tested on: not listed separately
Assay: Cytotoxicity against mock-infected human MT4 cells after 96 hrs by MTT assay
Format: cell-based
Settings: not given
Procedure, shortened: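 Exponentially growing MT-4 cells were seeded at 1 × 10^5 cells/mL in RPMI-1640 with 10% FBS and held at 37 °C, 5% CO2 with serial compound dilutions. Viability was read by MTT after 96 h. CC50 from linear regression against untreated controls.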
With `c1ccc(Cn2c(-c3ccccc3)nc3ccccc32)cc1` the CC50 at 96 h was 47 µM.
`Cc1ccc2nc(-c3ccc(F)cc3)n([C@H]3CCCN4CCCC[C@H]34)c2c1` gave a CC50 at 96 h greater than 100 µM.
Molecule `Clc1ccc2nc(-c3ccccc3)n([C@H]3CCCN4CCCC[C@H]34)c2c1` has a CC50 at 96 h of 56 µM.

Tested on: Poliovirus 1
Assay: Antiviral activity against Poliovirus type 1 Sabin strain infected in african green monkey Vero 76 cells assessed as reduction in plaque number after 2 days by plaque reduction assay
Format: functional, organism-based
Settings: Enterovirus C, 48 h
`c1ccc(Cn2c(-c3ccccc3)nc3ccccc32)cc1` showed an EC50 greater than 100 µM.
For `Cc1ccc2nc(-c3ccc(F)cc3)n([C@H]3CCCN4CCCC[C@H]34)c2c1`, the EC50 was greater than 100 µM.
For `Clc1ccc2nc(-c3ccccc3)n([C@H]3CCCN4CCCC[C@H]34)c2c1`, the EC50 was greater than 100 µM.

Tested on: Reovirus sp.
Assay: Antiviral activity against Reovirus type-1 infected in BHK21 cells assessed as inhibition of virus-induced cytopathogenicity after 3 to 4 days by MTT assay
Format: functional, organism-based
Settings: BHK-21
In the case of `c1ccc(Cn2c(-c3ccccc3)nc3ccccc32)cc1`, the EC50 is reported as greater than 100 µM.
For `Cc1ccc2nc(-c3ccc(F)cc3)n([C@H]3CCCN4CCCC[C@H]34)c2c1`, the EC50 was greater than 100 µM.
For `Clc1ccc2nc(-c3ccccc3)n([C@H]3CCCN4CCCC[C@H]34)c2c1`, the EC50 was greater than 100 µM.

Tested on: Vaccinia virus
Assay: Antiviral activity against Vaccinia Virus infected in african green monkey Vero 76 cells assessed as reduction in plaque number after 3 days by plaque reduction assay
Format: functional, organism-based
Settings: Orthopoxvirus vaccinia, 72 h
In the case of `c1ccc(Cn2c(-c3ccccc3)nc3ccccc32)cc1`, the EC50 is reported as greater than 100 µM.
`Cc1ccc2nc(-c3ccc(F)cc3)n([C@H]3CCCN4CCCC[C@H]34)c2c1` gave an EC50 greater than 100 µM.
Molecule `Clc1ccc2nc(-c3ccccc3)n([C@H]3CCCN4CCCC[C@H]34)c2c1` has an EC50 greater than 100 µM.

Tested on: Human alphaherpesvirus 1
Assay: Antiviral activity against HSV1 infected in african green monkey Vero 76 cells assessed as reduction in plaque number after 3 days by plaque reduction assay
Format: functional, organism-based
Settings: Human alphaherpesvirus 1, Vero, 72 h
In the case of `c1ccc(Cn2c(-c3ccccc3)nc3ccccc32)cc1`, the EC50 is reported as greater than 100 µM.
For `Cc1ccc2nc(-c3ccc(F)cc3)n([C@H]3CCCN4CCCC[C@H]34)c2c1`, the EC50 was greater than 100 µM.
Work on `Clc1ccc2nc(-c3ccccc3)n([C@H]3CCCN4CCCC[C@H]34)c2c1` yielded an EC50 greater than 100 µM.

Tested on: Human immunodeficiency virus 1
Assay: Antiviral activity against HIV1 infected in human MT4 cells assessed as inhibition of virus-induced cytopathogenicity after 4 days by MTT assay
Format: functional, organism-based
Settings: Human immunodeficiency virus 1, MT4, 96 h
Procedure, shortened: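 MT-4 cells (1 × 10^4/well in RPMI) were infected acutely with HIV-1 IIIB, 100 CCID50 (m.o.i. 0.01), with serial dilutions from 100 µM, 1:5. After 4 days at 37 °C, protection from virus-induced cytopathogenicity was read by MTT. EC50 came from linear regression against untreated controls.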
For `c1ccc(Cn2c(-c3ccccc3)nc3ccccc32)cc1`, the EC50 was greater than 100 µM.
In the case of `Cc1ccc2nc(-c3ccc(F)cc3)n([C@H]3CCCN4CCCC[C@H]34)c2c1`, the EC50 is reported as greater than 100 µM.
For `Clc1ccc2nc(-c3ccccc3)n([C@H]3CCCN4CCCC[C@H]34)c2c1`, the EC50 was greater than 100 µM.

Tested on: Yellow fever virus
Assay: Antiviral activity against Yellow fever virus infected in BHK21 cells assessed as inhibition of virus-induced cytopathogenicity after 3 to 4 days by MTT assay
Format: functional, organism-based
Settings: BHK-21
With `c1ccc(Cn2c(-c3ccccc3)nc3ccccc32)cc1` the EC50 was greater than 100 µM.
Molecule `Cc1ccc2nc(-c3ccc(F)cc3)n([C@H]3CCCN4CCCC[C@H]34)c2c1` has an EC50 greater than 100 µM.
With `Clc1ccc2nc(-c3ccccc3)n([C@H]3CCCN4CCCC[C@H]34)c2c1` the EC50 was greater than 100 µM.

Tested on: not listed separately
Assay: Selectivity index, ratio of CC50 for african green monkey Vero 76 cells to EC50 for Respiratory syncytial virus
Format: toxicity, cell-based
Settings: read-out: Ratio CC50/EC50
Procedure, shortened: (§1)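 Mock-infected Vero-76 cells were tested in parallel on the same 24-well plates as the plaque assays (seeding 4 × 10^5 cells/mL, D-MEM with FBS), with serial compound dilutions at 37 °C, 5% CO2. Viability was read after 48–96 h by crystal violet staining. CC50 by linear regression; selectivity index = Vero-76 CC50/EC50 for CVB-5 or RSV.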
`c1ccc(Cn2c(-c3ccccc3)nc3ccccc32)cc1` showed a selectivity ratio of 3.48.
In the case of `Cc1ccc2nc(-c3ccc(F)cc3)n([C@H]3CCCN4CCCC[C@H]34)c2c1`, the selectivity ratio is reported as greater than 1.59.
For `Clc1ccc2nc(-c3ccccc3)n([C@H]3CCCN4CCCC[C@H]34)c2c1`, the selectivity ratio was 2.

Tested on: not listed separately
Assay: Selectivity index, ratio of CC50 for african green monkey Vero 76 cells to EC50 for Coxsackievirus B5
Format: toxicity, cell-based
Settings: read-out: Ratio CC50/EC50
Procedure, shortened: as §1
Molecule `Cc1ccc2nc(-c3ccc(F)cc3)n([C@H]3CCCN4CCCC[C@H]34)c2c1` has a selectivity ratio greater than 1.25.
Work on `Clc1ccc2nc(-c3ccccc3)n([C@H]3CCCN4CCCC[C@H]34)c2c1` yielded a selectivity ratio of 6.43.

Tested on: Respiratory syncytial virus
Assay: Antiviral activity against Respiratory syncytial virus infected in african green monkey Vero 76 cells assessed as reduction in plaque number after 5 days by plaque reduction assay
Format: functional, organism-based
Settings: human respiratory syncytial virus, 120 h
Molecule `c1ccc(Cn2c(-c3ccccc3)nc3ccccc32)cc1` has an EC50 of 25 µM.
In the case of `Cc1ccc2nc(-c3ccc(F)cc3)n([C@H]3CCCN4CCCC[C@H]34)c2c1`, the EC50 is reported as 63 µM.
With `Clc1ccc2nc(-c3ccccc3)n([C@H]3CCCN4CCCC[C@H]34)c2c1` the EC50 was 45 µM.

Tested on: Vesicular stomatitis virus
Assay: Antiviral activity against Vesicular stomatitis virus infected in african green monkey Vero 76 cells assessed as reduction in plaque number after 2 days by plaque reduction assay
Format: functional, organism-based
Settings: 48 h
`c1ccc(Cn2c(-c3ccccc3)nc3ccccc32)cc1` gave an EC50 greater than 100 µM.
Work on `Cc1ccc2nc(-c3ccc(F)cc3)n([C@H]3CCCN4CCCC[C@H]34)c2c1` yielded an EC50 greater than 100 µM.
For `Clc1ccc2nc(-c3ccccc3)n([C@H]3CCCN4CCCC[C@H]34)c2c1`, the EC50 was greater than 100 µM.

Tested on: Coxsackievirus B5
Assay: Antiviral activity against Coxsackievirus B5 infected in african green monkey Vero 76 cells assessed as reduction in plaque number after 3 days by plaque reduction assay
Format: functional, organism-based
Settings: Enterovirus B, 72 h
For `c1ccc(Cn2c(-c3ccccc3)nc3ccccc32)cc1`, the EC50 was greater than 100 µM.
`Cc1ccc2nc(-c3ccc(F)cc3)n([C@H]3CCCN4CCCC[C@H]34)c2c1` gave an EC50 of 80 µM.
Molecule `Clc1ccc2nc(-c3ccccc3)n([C@H]3CCCN4CCCC[C@H]34)c2c1` has an EC50 of 14 µM.

Tested on: not listed separately
Assay: Cytotoxicity against mock-infected BHK21 cells after 48 to 96 hrs by MTT assay
Format: functional
Settings: Mesocricetus auratus, BHK-21
Procedure, shortened: (§2)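 Mock-infected MDBK (6 × 10^5 cells/mL; MEM-E, 10% horse serum, 1 mM pyruvate) or BHK (1 × 10^6 cells/mL; MEM-E, 10% FBS) cells were incubated at 37 °C, 5% CO2 with serial dilutions from 100 µM, 1:5. Viability by MTT after 48–96 h. CC50 from linear regression against untreated controls.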
`c1ccc(Cn2c(-c3ccccc3)nc3ccccc32)cc1` showed a CC50 of 36 µM.
For `Cc1ccc2nc(-c3ccc(F)cc3)n([C@H]3CCCN4CCCC[C@H]34)c2c1`, the CC50 was greater than 100 µM.
`Clc1ccc2nc(-c3ccccc3)n([C@H]3CCCN4CCCC[C@H]34)c2c1` gave a CC50 of 48 µM.

Tested on: Bovine viral diarrhea virus 1
Assay: Antiviral activity against Bovine viral diarrhea virus infected in MDBK cells assessed as inhibition of virus-induced cytopathogenicity after 3 to 4 days by MTT assay
Format: functional, organism-based
Settings: Bovine viral diarrhea virus isolates and strains
Work on `c1ccc(Cn2c(-c3ccccc3)nc3ccccc32)cc1` yielded an EC50 greater than 100 µM.
`Cc1ccc2nc(-c3ccc(F)cc3)n([C@H]3CCCN4CCCC[C@H]34)c2c1` showed an EC50 greater than 100 µM.
For `Clc1ccc2nc(-c3ccccc3)n([C@H]3CCCN4CCCC[C@H]34)c2c1`, the EC50 was 80 µM.

Tested on: not listed separately
Assay: Cytotoxicity against mock-infected MDBK cells after 48 to 96 hrs by MTT assay
Format: cell-based, Bos taurus
Settings: cattle
Procedure, shortened: as §2
`c1ccc(Cn2c(-c3ccccc3)nc3ccccc32)cc1` gave a CC50 of 54 µM.
Molecule `Cc1ccc2nc(-c3ccc(F)cc3)n([C@H]3CCCN4CCCC[C@H]34)c2c1` has a CC50 greater than 100 µM.
`Clc1ccc2nc(-c3ccccc3)n([C@H]3CCCN4CCCC[C@H]34)c2c1` gave a CC50 of 86 µM.

Tested on: not listed separately
Assay: Cytotoxicity against mock-infected african green monkey Vero 76 cells after 48 to 96 hrs by MTT assay
Format: cell-based
Settings: chlorocebus sabaeus, mock-infected Vero 76 cells
Work on `c1ccc(Cn2c(-c3ccccc3)nc3ccccc32)cc1` yielded a CC50 of 87 µM.
For `Cc1ccc2nc(-c3ccc(F)cc3)n([C@H]3CCCN4CCCC[C@H]34)c2c1`, the CC50 was greater than 100 µM.
In the case of `Clc1ccc2nc(-c3ccccc3)n([C@H]3CCCN4CCCC[C@H]34)c2c1`, the CC50 is reported as 90 µM.
